Results taken from ChEMBL document CHEMBL1124154, “Polycyclic aryl- and heteroarylpiperazinyl imides as 5-HT1A receptor ligands and potential anxiolytic agents: synthesis and structure-activity relationship studies” (J Med Chem, 1988).

How the values were obtained:
Rattus norvegicus = organism: Rattus norvegicus; assay: Concentration required to produce 50% block in avoidance responding in conditioned avoidance response test in rat; type: functional
Procedure, shortened: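 Trained rats in shelf-jump and/or discrete-trial conditioned avoidance paradigms. Drug given ip or po to at least five rats per dose, with a control session before each drug run. Trials without avoidance (avoidance block) were counted per dose as a percentage of total trials, with control set at 100%. AB50 was taken from a least-squares dose-effect regression line.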

[1] = biological target: D(2) dopamine receptor (Rattus norvegicus) (UniProt P61169); assay: In vitro inhibition of [3H]spiperone binding to dopamine receptor D2 from rat brain limbic tissue at 1 uM; type: tissue-based; conditions: Limbic system
Chain of D(2) dopamine receptor (Rattus norvegicus) (P61169 whole entry): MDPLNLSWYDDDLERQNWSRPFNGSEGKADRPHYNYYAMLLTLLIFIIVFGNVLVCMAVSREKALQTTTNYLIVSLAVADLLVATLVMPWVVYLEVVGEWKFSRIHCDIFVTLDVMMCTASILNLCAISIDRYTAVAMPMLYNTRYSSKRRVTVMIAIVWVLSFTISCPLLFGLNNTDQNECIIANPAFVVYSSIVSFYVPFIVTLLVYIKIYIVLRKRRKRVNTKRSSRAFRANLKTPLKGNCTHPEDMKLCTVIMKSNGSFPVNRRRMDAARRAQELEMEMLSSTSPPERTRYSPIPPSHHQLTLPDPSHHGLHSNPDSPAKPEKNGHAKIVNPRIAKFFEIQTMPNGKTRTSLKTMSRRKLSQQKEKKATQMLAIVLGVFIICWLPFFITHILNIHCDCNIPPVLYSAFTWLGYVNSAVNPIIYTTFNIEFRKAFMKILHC

[2] = biological target: T1, 5-hydroxytryptamine receptor 1A (Rattus norvegicus, UniProt P19327); assay: In vitro inhibition of [3H]-8-hydroxy-2-(di-n-propylamino)tetralin binding to 5-hydroxytryptamine 1A receptor from rat hippocampal tissue.
T1 sequence (P19327 whole entry): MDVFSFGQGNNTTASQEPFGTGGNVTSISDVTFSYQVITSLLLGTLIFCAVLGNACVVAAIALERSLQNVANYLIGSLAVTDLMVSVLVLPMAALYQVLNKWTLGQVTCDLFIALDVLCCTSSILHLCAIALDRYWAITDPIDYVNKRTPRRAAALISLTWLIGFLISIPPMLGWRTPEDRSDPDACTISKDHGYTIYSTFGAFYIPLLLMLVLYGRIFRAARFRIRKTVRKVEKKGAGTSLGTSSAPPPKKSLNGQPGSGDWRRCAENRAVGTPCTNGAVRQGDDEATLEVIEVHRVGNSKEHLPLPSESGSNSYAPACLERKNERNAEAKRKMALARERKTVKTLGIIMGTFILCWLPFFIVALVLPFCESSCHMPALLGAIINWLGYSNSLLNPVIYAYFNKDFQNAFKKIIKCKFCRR

[3] = biological target: T2, 5-hydroxytryptamine receptor 1A (Rattus norvegicus) (UniProt P19327); assay: In vitro inhibition of [3H]-8-hydroxy-2-(di-n-propylamino)tetralin binding to 5-hydroxytryptamine 1A receptor from rat hippocampal tissue at 1 uM; conditions: Hippocampus
T2 sequence (whole entry): T1 sequence (P19327 whole entry)

inhibition [1] | Ki [2] | inhibition [3] | SMILES | AB50 (Rattus norvegicus)
 | 190 nM |  | O=C1C2C3C=CC(C4CCC34)C2C(=O)N1CCCCN1CCN(c2cncc(Cl)n2)CC1 (stereo unspecified) | 40 mg/kg
50% |  |  | O=C1C2C3C=CC(C4C=CC43)C2C(=O)N1CCCCN1CCN(c2cncc(Cl)n2)CC1 (stereo unspecified) | 40 mg/kg
97% | 17 nM |  | Cl.O=C1C2C3CCCC(CC3)C2C(=O)N1CCCCN1CCN(c2cccc(C(F)(F)F)c2)CC1 (stereo unspecified) | >40 mg/kg
48% | 37 nM |  | O=C1C2C3C=CC(C3)C2C(=O)N1CCCCN1CCN(c2nccnc2Cl)CC1 (stereo unspecified) | 40 mg/kg
75% | 26 nM |  | O=C1C2C3CCC(C4CC43)C2C(=O)N1CCCCN1CCN(c2nccnc2Cl)CC1 (stereo unspecified) | 61 mg/kg
74% | 5 nM |  | Cl.O=C1C2C3CCCC(CC3)C2C(=O)N1CCCCN1CCN(c2ncccn2)CC1 (stereo unspecified) | 40 mg/kg
49% | 162 nM |  | O=C1C2C3CCCC(CC3)C2C(=O)N1CCCCN1CCN(c2cncc(Cl)n2)CC1 (stereo unspecified) | >40 mg/kg
100% | 14 nM |  | O=C1C2C3C=CC(C4CC34)C2C(=O)N1CCCCN1CCN(c2cccc(Cl)c2)CC1 (stereo unspecified) | 40 mg/kg
53% |  |  | Cl.O=C1N(CCCCN2CCN(c3ncccn3)CC2)C(=O)C23C4C=CC(C4)C12C1C=CC3C1 (stereo unspecified) | 40 mg/kg
96% | 25 nM |  | Cl.O=C1C2C3C=CC(C4C=CC43)C2C(=O)N1CCCCN1CCN(c2cccc(C(F)(F)F)c2)CC1 (stereo unspecified) | 40 mg/kg
 |  | 23% | O=C1N(CCCCN2CCN(c3cncc(Cl)n3)CC2)C(=O)C23C4CCC(C4)C12C1CCC3C1 (stereo unspecified) | 40 mg/kg
99% | 57 nM |  | Cl.O=C1C2C3C=CC(C4CCC34)C2C(=O)N1CCCCN1CCN(c2cccc(C(F)(F)F)c2)CC1 (stereo unspecified) | 40 mg/kg

Second part, the compound before the results:

SMILES | inhibition [1] | Ki [2] | inhibition [3] | AB50 (Rattus norvegicus)
O=C1C2C3C=CC(CCCC3)C2C(=O)N1CCCCN1CCN(c2cncc(Cl)n2)CC1 (stereo unspecified) |  |  |  | 25 mg/kg
O=C1C2C3C=CC(C3)C2C(=O)N1CCCCN1CCN(c2ccc(Cl)nn2)CC1 (stereo unspecified) | 19% |  |  | 40 mg/kg
O=C1C2C3C=CC(CCC3)C2C(=O)N1CCCCN1CCN(c2cncc(Cl)n2)CC1 (stereo unspecified) | 43% |  |  | 68 mg/kg
O=C1C2C3CCC(C4CCC43)C2C(=O)N1CCCCN1CCN(c2cncc(Cl)n2)CC1 (stereo unspecified) |  | 51 nM |  | >40 mg/kg
O=C1[C@@H]2[C@H]3CC[C@H](C3)[C@@H]2C(=O)N1CCCCN1CCN(c2ncccn2)CC1 [TANDOSPIRONE] |  | 9 nM |  | 28 mg/kg
Cl.O=C1C2C3C=CC(C4CC34)C2C(=O)N1CCCCN1CCN(c2cccc(C(F)(F)F)c2)CC1 (stereo unspecified) | 91% | 26 nM |  | 44 mg/kg
O=C1C2C3C=CC(C4CCC34)C2C(=O)N1CCCCN1CCN(c2cccc(Cl)c2)CC1 (stereo unspecified) | 87% | 19 nM |  | 40 mg/kg
Cl.O=C1C2C3CCC(C4CC43)C2C(=O)N1CCCCN1CCN(c2cccc(C(F)(F)F)c2)CC1 (stereo unspecified) | 92% | 20 nM |  | >40 mg/kg
Cl.O=C1N(CCCCN2CCN(c3ncccn3)CC2)C(=O)C23C4CCC(C4)C12C1CCC3C1 (stereo unspecified) | 63% |  |  | 40 mg/kg
O=C1C2C3C=CC(C4CC34)C2C(=O)N1CCCCN1CCN(c2cncc(Cl)n2)CC1 (stereo unspecified) |  |  |  | 40 mg/kg
O=C1C2C3C=CC(C4C=CC43)C2C(=O)N1CCCCN1CCN(c2cccc(Cl)c2)CC1 (stereo unspecified) | 3% | 41 nM |  | >40 mg/kg
Cl.O=C1N(CCCCN2CCN(c3cnccn3)CC2)C(=O)C23C4C=CC(C4)C12C1C=CC3C1 (stereo unspecified) | 14% | 129 nM |  | 40 mg/kg
O=C1N(CCCCN2CCN(c3cncc(Cl)n3)CC2)C(=O)C23C4C=CC(C4)C12C1C=CC3C1 (stereo unspecified) |  |  | 98% | >40 mg/kg
